Screening data (PubChem BioAssay)
A selection: hits, their analogues and other compounds. The true share with any hit is near 1.9%.
DNMT1 block: DNMT1 (human) enzyme inhibition; P26358; DNMT1 molecular beacon, Hinp1I cleavage, fluorescence; inhibition (reported as % activation of signal), % at 10 µM; 0.83% of 360,000 active; AID 588458; in the data active = inhibition above about 50%
LMPTP inh: blocks human LMPTP phosphatase; recombinant LMPTP-A, OMFP fluorogenic substrate, fluorescence intensity; inhibition, % at 20 µM; 0.22% of 360,000 active; P24666;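 active = compounds that cut the enzyme signal by at least half of the control window in the single-dose screen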;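 note: plate controls were DMSO wells with enzyme plus substrate for no effect and substrate without enzyme for full effect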
Target sequence (P24666 whole entry, looked up): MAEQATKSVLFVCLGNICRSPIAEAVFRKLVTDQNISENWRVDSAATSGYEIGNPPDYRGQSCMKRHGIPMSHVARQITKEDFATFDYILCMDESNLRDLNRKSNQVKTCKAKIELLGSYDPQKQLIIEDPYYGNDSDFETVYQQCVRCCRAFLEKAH
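Test system: LMPTP-A phosphatase enzyme; input: 0.625 nM LMPTP-A final; reagent: OMFP substrate, 400 µM final; compound dosing: 20 µM single dose, 3% DMSO; incubation: 50 min dark incubation at room temperature; measured by: endpoint fluorescence intensity from OMFP dephosphorylation; measure: % inhibition relative to no-enzyme and uninhibited control wells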
SUMO1-SIM PPI: modulators of human SUMO1-mediated protein-protein interactions | SUMO1 binding to a labelled peptide, TR-FRET, 1 h | 0.33% of 360,000 active | AID 602429 | inhibition, % at 20 µM | P63165; in the data active = inhibition above about 37%
Target sequence (P63165 whole entry, looked up): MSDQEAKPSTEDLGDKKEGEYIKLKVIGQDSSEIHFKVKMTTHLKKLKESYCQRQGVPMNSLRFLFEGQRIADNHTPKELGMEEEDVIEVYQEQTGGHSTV
CSN inh: inhibitors of human CSN-mediated cullin deneddylation | Q92905 | inhibition, % at 12.5 µM | AID 651999 | 0.38% of 360,000 active | Purified CSN, SCF-Nedd8-OG deneddylation, fluorescence polarization;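 active = pattern-corrected inhibition above about 35%, with an unprinted fluorescence ratio check between 0.5 and 1.5, limit read from the data, passing the limit was not always enough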;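 note: 0% = enzyme with substrate and 100% = substrate without enzyme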
Target sequence (Q92905 whole entry, looked up, one chain of several): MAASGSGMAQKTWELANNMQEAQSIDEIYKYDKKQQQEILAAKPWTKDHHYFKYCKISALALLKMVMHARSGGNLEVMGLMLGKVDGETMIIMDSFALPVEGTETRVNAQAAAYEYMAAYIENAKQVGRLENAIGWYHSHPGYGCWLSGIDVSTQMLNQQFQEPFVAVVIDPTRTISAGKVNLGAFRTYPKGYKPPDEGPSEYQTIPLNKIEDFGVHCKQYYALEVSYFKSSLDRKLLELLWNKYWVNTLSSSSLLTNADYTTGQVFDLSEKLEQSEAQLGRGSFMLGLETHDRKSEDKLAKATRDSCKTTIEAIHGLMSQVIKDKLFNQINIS
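Assay system: Purified human Csn5 enzyme expressed in HEK293T cells | Amount: Enzyme 0.24 nM | Measured by: Fluorescence polarization readout | Medium: Tris/NaCl/DTT buffer, pH 7.5 | Compound dosing: One concentration, 12.5 µM, 0.25% DMSO | Times: 90 min incubation of compound, enzyme and substrate at room temperature | Control set: no-enzyme wells high, enzyme-with-substrate wells low | Read-out: % inhibition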
Scp-1 inhibitor: inhibitors of human Scp-1 phosphatase | 0.88% of 340,000 active | AID 493091 | Q9GZU7 | Recombinant Scp1, phosphopeptide, malachite green phosphate absorbance | inhibition, % at 20 µM;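 active = inhibition above about 50% at 20 µM, limit read from the data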;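 note: plate controls were DMSO wells with enzyme for no effect and wells lacking enzyme for full effect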
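Test system: SCP-1 phosphatase catalytic domain, residues 76-261 | Compound dosing: One concentration, 20 µM, with 1.0% DMSO | Schedule: 45 min room-temperature reaction, 5 min colour, 30 min stabiliser | Detection: Absorbance at 630 nm | Read-out basis: % inhibition of SCP-1 phosphate liberation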
STEP inh: STEP (human) phosphatase inhibition; inhibition, % at 20 µM; AID 588621; 0.25% of 360,000 active; recombinant STEP, OMFP fluorogenic substrate, fluorescence; P54829;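 active = inhibition at 20 µM, scaled per plate between control wells, above about 37%, limit read from the data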;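 note: 0% = DMSO with enzyme and substrate and 100% = substrate only without enzyme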
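material = STEP tyrosine phosphatase | reagent = fluorogenic phosphatase substrate OMFP at 25 µM final | doses = single compound dose of 20 µM, 1% DMSO final | schedule = 20 min reaction, room temperature, in the dark | measured by = fluorescence, 480/540 nm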
DNMT1 confirm: DNMT1 inhibition confirmation, single concentration; shares compounds with DNMT1 block; inhibition, % at 10 µM; 8% of 2,300 active; DNMT1 molecular beacon HinP1I cleavage, fluorescence; AID 602385;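 active = average inhibition of at least 30% in the single-concentration confirmation test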
DNMT1 interf: beacon fluorescence artifact counter-screen. DNMT1 molecular beacon spectral interference counterscreen, fluorescence 485/520. shares compounds with DNMT1 block. 1% of 2,300 active. activation (fluorescence interference), % at 10 µM;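 active = activation of at least 30% at 10 µM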;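 note: DNMT1 catalytic domain with a HinP1I cleavage step and a FAM/dabcyl DNA beacon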
Active calls of the source: *; . = no result shown; ! = a repeat was not active.

SMILES	DNMT1 block	LMPTP inh	SUMO1-SIM PPI	CSN inh	Scp-1 inhibitor	STEP inh	DNMT1 confirm	DNMT1 interf
O=C1C=C(c2ccc3c(c2)OCO3)C[C@@H](c2ccc3c(c2)OCO3)C1	6	1	-4	-2	6	0	.	.
O=C(O)/C=C\C(=O)Nc1cccc(NC(=O)c2ccccc2)c1	-2	-1	7	2	1	1	.	.
Cc1ccc(C(=O)Nc2cccc(C(F)(F)F)c2)cc1NC(=O)c1nccn1C	56*!	4	5	8	-4	1	0	5
Cc1ccc(C(=O)NCCNc2nc3cc(C)c(C)cc3cc2C)cc1	56*	1	24	4	5	3	6	1
CN(CCC(=O)Nc1ccc(Cl)cc1)Cc1ccccc1	0	0	2	0	0	-3	.	.
Cc1cccn2c(=O)c3cc(C(=O)NCCC4=CCCCC4)n(C)c3nc12	59*	2	3	-3	22	2	0	-7
C=CCC1NS(=O)(=O)OCC1C(C)C (stereo not drawn)	50*	2	3	-1	6	-2	1	1
O=C(Nc1nnc(SCc2ccc(F)cc2)s1)C1CC(=O)N(c2ccc3c(c2)OCCO3)C1 (stereo not drawn)	0	1	6	0	-1	-4	.	.
CCOC(=O)c1c(C)[nH]c(C(=O)OCC(=O)N2CCc3ccccc32)c1C	62*	0	1	1	-5	-2	4	0
O=C(NNC(=O)c1ccc(NC(=O)c2ccccc2)cc1)c1ccc(F)cc1	22	48	22	-2	39	25	.	.
Cc1c(NS(=O)(=O)c2cc(C(=O)OCC(=O)c3ccccc3F)ccc2Cl)c(=O)n(-c2ccccc2)n1C	63*	-2	-3	3	.	0	2	3
COC(=O)c1sc(NC(=O)/C=C/c2ccc(C)cc2)nc1C	-6	16	-3	-12	-4	-1	.	.
Cc1ccc(-c2csc3ncn(CC#N)c(=O)c23)cc1	48	1	11	4	8	-1	5	6
COc1ccc(SC[C@H](Cc2ccccc2)N2CC[C@@H](C(C)(C)C)CCC2=O)cc1	12	13	5	1	-6	6	.	.
O=C(O)CCN1C(=O)/C(=C\c2ccc(OCc3ccccc3)c(OCc3ccccc3)c2)SC1=S	98*	14	24	25	16	7	22	1
Cc1cc(=O)[nH]c(N/N=C/CCc2ccccc2)n1	56*	0	-1	1	-1	0	4	28
NS(=O)(=O)c1ccc(-c2ccc(C=C3C(=O)c4ccccc4C3=O)o2)cc1	0	8	-4	-3	-11	-2	.	.
CC1CCCCN1CCNC(=O)c1ccc2c(c1)N(Cc1cccc(Cl)c1)C(=O)c1ccccc1S2(=O)=O (stereo not drawn)	86*	2	-5	3	.	3	2	3
NC(=O)c1ccccc1NC(=O)c1ccc2ccccc2c1	-3	1	-2	-2	-3	-2	.	.
CCOC(=O)c1c(C)[nH]c(C(=O)OCC(=O)Nc2ccc(OCC)cc2)c1C	69*	0	-4	-11	21	-3	-1	-2
O=C(COC(=O)C12CC3CC(CC(C3)C1)C2)Nc1ccc([N+](=O)[O-])cc1Cl	72*	1	-8	-11	-1	2	3	5
CS/C(=N\S(=O)(=O)c1cccs1)Nc1ccc(N2CCOCC2)cc1	83*!	0	4	3	-5	0	2	2
O=C(O)c1cccc2c1C(=O)c1cc([N+](=O)[O-])cc([N+](=O)[O-])c1-2	11	1	0	4	.	-2	.	.
Cc1cccc(-n2cnc(C(=O)N/N=C\c3ccc(Br)cc3)c2)n1	52*	1	0	15	-2	3	2	-2
CC(=O)Nc1ccc(Nc2cc(C(C)C)nc3c(-c4ccccc4)c(C)nn23)cc1	-12	3	6	3	5	0	.	.
SMILES	DNMT1 block	LMPTP inh	SUMO1-SIM PPI	CSN inh	Scp-1 inhibitor	STEP inh	DNMT1 confirm	DNMT1 interf
CCN(C[C@H]1N[C@@](C)(C(=O)OC)[C@H]2C(=O)N(Cc3ccccc3)C(=O)[C@@H]12)C(=O)C1CCCCC1	1	-2	-7	0	4	-3	.	.
O=C(c1ccccc1C(=O)N1CCN(c2ccc(F)cc2)CC1)N1CCN(c2ccc(F)cc2)CC1	-4	1	0	-7	5	1	.	.
Cc1cc(C(=O)N/N=C/c2cc(Br)c(Br)o2)n[nH]1	64*	7	-3	16	46	18	-1	-1
CCC(CCCO)CCC[C@H](C)CCC1OCCO1 (stereo partly drawn)	59*	-1	-4	-5	-2	-1	1	5
CC(=O)N1c2ccc(S(=O)(=O)N3CCCC3C(=O)NCc3ccccc3Cl)cc2CC1C (stereo not drawn)	0	1	3	0	-4	2	.	.
COc1ccc(NS(=O)(=O)c2ccc(NS(=O)(=O)c3cccs3)cc2)cc1	-3	0	3	0	-6	0	.	.
CCOC(=O)c1[nH]c2ccc(C)cc2c1NC(=O)CN1CCCCC1	2	-1	-9	-6	37	0	.	.
CCCc1c(C(=O)N/N=C/c2ccccc2C(F)(F)F)nnn1-c1nonc1N	0	2	1	-3	-6	-1	.	.
COc1ccc(CC(=O)Nc2ccc(-c3noc(-c4cccc(OC)c4)n3)cc2)cc1	61*	-1	-4	12	11	-7	1	1
N#C/C(=C\c1cccc(Oc2ccc(C(F)(F)F)cc2[N+](=O)[O-])c1)c1nc2ccccc2[nH]1	-10	3	-1	5	24	4	.	.
CCN(CC)CCOC(=O)c1ccc(N/C=C(/C#N)c2nc(-c3cccc(OC)c3)cs2)cc1	-2	0	0	-2	14	1	.	.
CC1(C)CC(=O)C(C(=O)/C=C/NCCc2ccccc2)C(=O)C1	-2	-2	0	-1	-11	0	.	.
COc1ccccc1CCc1nnc(N)s1	81*	-2	5	-1	1	3	1	2
CC1CCN(Cc2c(O)ccc3c2O/C(=C\c2ccco2)C3=O)CC1	47	10	25	32	14	3	.	.
